Results reported in ChEMBL document CHEMBL3627702, “Navigating CYP1A Induction and Arylhydrocarbon Receptor Agonism in Drug Discovery. A Case History with S1P1 Agonists” (J Med Chem, 2015).

What was measured:
CYP1A2 [1] = experiment: Induction of CYP1A2 mRNA expression in rat hepatic microsomes at 30 mg/kg, po QD for 7 days relative to control; format: ADME, organism-based, Liver; settings: read-out: FC
Procedure, shortened: (§1)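 Male rats dosed orally once daily for 7 days. Hepatic mRNA measured by Taqman and expressed as fold induction versus control animals.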

CYP1A1 [2] = experiment: Induction of CYP1A1 mRNA expression in rat hepatic microsomes at 30 mg/kg, po QD for 7 days relative to control; format: ADME, organism-based, Liver; settings: read-out: FC; procedure, shortened: as §1
CYP1A2 [3] = experiment: (§2) Induction of CYP1A2 mRNA expression in rat hepatocytes at 10 uM by Taqman analysis relative to control; format: ADME, cell-based, Hepatocyte; settings: read-out: FC
CYP1A1 [4] = experiment: (§3) Induction of CYP1A1 mRNA expression in rat hepatocytes at 10 uM by Taqman analysis relative to control; format: ADME, cell-based, Hepatocyte; settings: read-out: FC
Rattus norvegicus [5] = experiment: Induction of CYP1A2 gene expression in rat hepatic microsomes at 30 to 300 mg/kg, po QD for 7 days; format: ADME, organism-based, Liver; settings: 168 h
Procedure, shortened: (§4)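 Rats dosed orally once daily for 7 days at 30–300 mg/kg/day, depending on compound. Hepatic AhR-panel gene mRNA (Cyp1a, Nqo1, Ephx1) measured and expressed as fold induction versus control animals.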

CYP1A1 [6] = experiment: Induction of CYP1A1 gene expression in rat hepatic microsomes at 30 to 300 mg/kg, po QD for 7 days; format: ADME, organism-based, Liver; settings: read-out: FC
Procedure, shortened: (§5)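 Rats received oral doses daily for 7 days: 30 and 100 mg/kg, or 30, 100 and 300 mg/kg, depending on compound. Hepatic CYP1A1 mRNA was expressed as fold induction versus control animals.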

Rattus norvegicus [7] = experiment: Induction of Nqo1 gene expression in rat hepatic microsomes at 30 to 300 mg/kg, po QD for 7 days; format: organism-based, Liver; settings: 168 h; procedure, shortened: as §4
Rattus norvegicus [8] = experiment: Induction of Ephx1 gene expression in rat hepatic microsomes at 30 to 300 mg/kg, po QD for 7 days; format: organism-based, Liver; settings: 168 h; procedure, shortened: as §4
Rattus norvegicus [9] = experiment: Induction of CYP1A2 gene expression in po dosed rat hepatic microsomes administered po QD for 7 days; format: ADME, organism-based, Liver; settings: 168 h; procedure, shortened: as §4
Rattus norvegicus [10] = experiment: Induction of CYP1A1 gene expression in po dosed rat hepatic microsomes administered po QD for 7 days; format: ADME, organism-based, Liver; settings: 168 h; procedure, shortened: as §5
Rattus norvegicus [11] = experiment: Induction of Nqo1 gene expression in po dosed rat hepatic microsomes administered po QD for 7 days; format: organism-based, Liver; settings: 168 h; procedure, shortened: as §4
Rattus norvegicus [12] = experiment: Induction of Ephx1 gene expression in po dosed rat hepatic microsomes administered po QD for 7 days; format: organism-based, Liver; settings: 168 h; procedure, shortened: as §4
Rattus norvegicus [13] = experiment: Induction of CYP1A2 mRNA expression in rat hepatic microsomes at 20 mg/kg, po QD for 4 days relative to control; format: ADME, organism-based, Liver; settings: microsomes, 96 h
Procedure, shortened: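 Male CD rats (226–325 g), n = 3, given test compound by oral gavage once daily for 4 days. Vehicle was 1% w/v methylcellulose aqueous suspension (3–6 mg/mL, 5 mL/kg); target dose 15–30 mg/kg. Liver from the left lateral lobe was put in RNALater, then TRIzol extraction and cDNA conversion; Cyp1a analysed on low-density arrays.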

Rattus norvegicus [14] = experiment: Induction of CYP1A1 mRNA expression in rat hepatic microsomes at 20 mg/kg, po QD for 4 days relative to control; format: ADME, organism-based, Liver; settings: microsomes, 96 h
Procedure, shortened: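 Male CD rats, n = 3, received the compound once daily by oral gavage for 4 days in 1% methylcellulose suspension at 5 mL/kg. At necropsy a left lateral liver lobe section was stored in RNALater on ice. Tissue was TRIzol-homogenized, RNA purified, DNased and converted to cDNA. Cyp1a1 was read on low density arrays and expressed relative to control.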

Hepatocyte [15] = experiment: as §2; format: ADME, cell-based; settings: 10 µM
Hepatocyte [16] = experiment: as §3; format: ADME, cell-based; settings: 10 µM
CYP1A2 [17] = target: T1, CYP1A2 (Homo sapiens, UniProt P05177); experiment: Induction of CYP1A2-mediated 7-ethoxyresorufin O-deethylase activity in human hepatocytes at 5 uM after 10 mins by fluorescence assay relative to control; format: ADME, cell-based, Hepatocyte; settings: probe 7-ethoxyresorufin, read-out: FC
T1 sequence (P05177 whole entry): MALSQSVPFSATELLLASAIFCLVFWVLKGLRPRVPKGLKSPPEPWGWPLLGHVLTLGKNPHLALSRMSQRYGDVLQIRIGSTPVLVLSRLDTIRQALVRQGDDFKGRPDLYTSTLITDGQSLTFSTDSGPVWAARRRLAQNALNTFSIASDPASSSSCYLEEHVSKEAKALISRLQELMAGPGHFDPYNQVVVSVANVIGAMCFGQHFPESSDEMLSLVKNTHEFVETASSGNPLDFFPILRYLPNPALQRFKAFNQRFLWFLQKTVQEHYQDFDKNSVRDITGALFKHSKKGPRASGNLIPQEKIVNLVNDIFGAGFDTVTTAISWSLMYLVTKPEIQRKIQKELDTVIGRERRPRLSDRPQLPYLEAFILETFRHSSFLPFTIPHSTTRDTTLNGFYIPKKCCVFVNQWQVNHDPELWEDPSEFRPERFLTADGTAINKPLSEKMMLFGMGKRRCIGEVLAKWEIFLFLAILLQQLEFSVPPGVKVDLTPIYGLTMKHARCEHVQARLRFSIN
Procedure, shortened: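 Human hepatocytes were treated for 48 h (re-dosed at 24 h), washed, then incubated with 0.5 μM ethoxyresorufin in serum-free medium for 10 min at 37 °C. Resorufin fluorescence read at Ex 530/Em 590 nm. Rate in fluorescence units/min expressed as fold over solvent control.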

CYP1A2 [18] = experiment: Induction of CYP1A2 mRNA expression in human hepatocytes at 10 uM relative to control; format: ADME, cell-based, Hepatocyte; settings: read-out: FC

| Structure (SMILES) | fold induction at 168 h (CYP1A2 [1]) | fold induction at 168 h (CYP1A1 [2]) | fold induction at 10 µM (CYP1A2 [3]) | fold induction at 10 µM (CYP1A1 [4]) | Activity (Rattus norvegicus [5]) | fold induction at 168 h (CYP1A1 [6]) | Activity (Rattus norvegicus [7]) | Activity (Rattus norvegicus [8]) | Activity (Rattus norvegicus [9]) | Activity (Rattus norvegicus [10]) | Activity (Rattus norvegicus [11]) | Activity (Rattus norvegicus [12]) | fold change (FC) (Rattus norvegicus [13]) | fold change (FC) (Rattus norvegicus [14]) | fold change (FC) (Hepatocyte [15]) | fold change (FC) (Hepatocyte [16]) | fold induction at 10 min, 5 µM (CYP1A2 [17]) | fold induction at 10 µM (CYP1A2 [18]) |
| --- | --- | --- | --- | --- | --- | --- | --- | --- | --- | --- | --- | --- | --- | --- | --- | --- | --- | --- |
| CC(C)Oc1ccc(-c2nc(-c3ccc4c(c3)CCN(CCCC(=O)O)CC4)no2)cc1C#N | 2 | 210 | 2 | 3 | Toxic | 10000 | Toxic | Toxic | Dose-dependent effect | Dose-dependent effect | Dose-dependent effect | Dose-dependent effect |  |  |  |  |  |  |
| CC(C)Oc1ncc(-c2nc(-c3cccc4c3OCCNC4CCCC(=O)O)no2)cc1Cl (stereo in doubt; 7) |  |  |  |  |  |  |  |  |  |  |  |  | 1 | 1 | 8 | 32 |  |  |
| CC(C)Oc1ccc(-c2nc(-c3cccc4c3OCCN(CCCC(=O)O)C4)no2)cc1Cl | 8 | 75 | 3 | 5 | Toxic | 10000 | Toxic | Toxic | Dose-dependent effect | Dose-dependent effect | Dose-dependent effect | Dose-dependent effect |  |  |  |  | 1.1 | 0.6 |
